Compound activity (PubChem)
SENP7 block: SENP7 protease inhibitors, primary screen, biochemical, luminescence, uHTS. inhibition, % at 5 µM. 330,000 compounds, 1.5% hits. recombinant SENP7, Z-RLRGG-aminoluciferin luminescence, 40 min. Sentrin-specific protease 7 (Homo sapiens), Q9BQF6;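 active = inhibition above about 50% at the single test dose, limit read from the data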
Apaf1 inhib: inhibitors of human Apaf-1 apoptosome, primary screen, biochemical, DEVD-Rh110 fluorescence, uHTS. inhibition, % at 20 µM. 330,000 compounds, 0.71% hits. Apoptotic protease-activating factor 1 (Homo sapiens), O14727. reconstituted apoptosome caspase-3 activity; active = inhibition of at least 40% at 20 µM
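System – cell-free apoptosome with Apaf-1, procaspase-3 and caspase-9 · Buffer or medium – pH 7.5 Hepes buffer with CHAPS, BSA, DTT · Also added – cytochrome c with DEVD-Rh110 · Times – 30 min compound preincubation, 50 min activation, room temperature · Technique – Rh110 fluorescence intensity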
SENP8 block-1: SENP8 protease inhibitors, primary screen, biochemical, luminescence. AID 2540, 2010. inhibition, % at 10 µM. 330,000 compounds, 1.2% hits. Sentrin-specific protease 8 (Homo sapiens), Q96LD8. purified SENP8, Z-RLRGG-aminoluciferin cleavage; in the data active = inhibition above about 50%
SENP6 inh: SENP6 protease inhibitors, primary screen, biochemical, luminescence, uHTS | inhibition, % at 10 µM | Recombinant SENP6 catalytic domain, aminoluciferin luminescence | AID 2599, 2010 | 330,000 compounds, 1.8% hits;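 active = inhibition above about 50% at the single tested dose, limit read from the data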
SENP1 FRET inh: human SENP1 catalytic domain inhibitors, primary screen, biochemical, FRET, uHTS; Sentrin-specific protease 1 (Homo sapiens), Q9P0U3; recombinant SENP1 catalytic domain, CyPet-SUMO1-YPet FRET cleavage; inhibition, % at 10 µM; 360,000 compounds, 0.21% hits;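 active = inhibition at least 30% at 10 µM, raw YFP signal under a set limit, fluorescence ratio 0.5 to 1.5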
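System: Recombinant human SENP1 catalytic domain, His6-tagged | Incubation: Enzyme reaction for 50 min at room temperature, dark | Medium: Tris pH 8 with BME, BSA, NP40 and catalase | Also added: 25 nM SUMO1 FRET substrate | Compound: 10 µM single point, 0.5% DMSO | Measured by: FRET fluorescence in CFP and YFP emission channels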
SENP8 block-2: human SENP8 protease inhibitors, primary screen, biochemical, fluorescence, Nedd8 protein substrate, uHTS. 360,000 compounds, 0.64% hits. AID 602440, 2012. inhibition, % at 20 µM. Sentrin-specific protease 8 (Homo sapiens), Q96LD8. recombinant SENP8; in the data active = inhibition mostly above about 40%, no sharp cut-off; inactive = mostly below about 27%
SENP8 conf: SENP8 protease inhibitors, retest, confirmation, biochemical, luminescence, single concentration; Recombinant SENP8, Z-RLRGG-aminoluciferin luminescence, 60 min; AID 488912, 2010; inhibition, % at 12.5 µM; shares compounds with SENP7 block; 6,200 compounds, 40% hits;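 active = mean inhibition across replicates above about 50%, limit read from the data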
SENP6 confirm: SENP6 protease inhibitors, confirmation, biochemical, luminescence, single concentration. shares compounds with SENP7 block. recombinant SENP6, Z-RLRGG-aminoluciferin luminescence. inhibition, % at 12.5 µM. 6,200 compounds, 58% hits. AID 488915, 2010
SENP7 conf: SENP7 protease inhibitors, retest, confirmation, biochemical, luminescence, single concentration; shares compounds with SENP7 block; 6,200 compounds, 69% hits; inhibition, % at 12.5 µM; recombinant SENP7, Z-RLRGG-aminoluciferin luminescence, 40 min
Casp3 SENP sel: caspase-3 protease inhibitors, confirmation, selectivity assay for SENP inhibitor project, biochemical, single concentration. 6,200 compounds, 60% hits. inhibition, % at 12.5 µM. purified caspase-3, Z-DEVD-aminoluciferin luminescence, 60 min. shares compounds with SENP7 block;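 active = mean inhibition above about 50%, limit read from the data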
SENP luc ctr: luminescence interference (SENP counter-screen); AID 488919; Pre-incubated SENP8/Z-RLRGG-aminoluciferin, luciferase luminescence interference; shares compounds with SENP7 block; 6,200 compounds, 39% hits; inhibition, % at 12.5 µM;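 active = mean inhibition above about 50% when retested at one dose, limit read from the data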
Of the large screens only hits and unclear results are named; the others gave an inactive call (follow-up assays come after a bar, where shown). The list is not random: actives were taken first. Their share in the collection is about 2.9%.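 The calls were made as follows, unless noted: active = mean inhibition above about 50% in the one-dose retest (limit read from the data); inactive = the rest.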

O=C(NCCc1ccc(Cl)cc1)c1cc2ccccn2n1	none
O=C(/C=C/c1cccc([N+](=O)[O-])c1)NCCN1C(=O)S/C(=C\c2cccnc2)C1=O	none
CC(C)C[C@H]1CNC(=S)N1C[C@H]1CCCN1C[C@H](CC(C)C)N1C[C@H](Cc2ccc(O)cc2)N(CC2CCCCCC2)C1=S	none (no result: SENP7 block, Apaf1 inhib, SENP8 block-1, SENP6 inh)
Cc1cccc2c1cnn2C(=O)Nc1cc(F)ccc1F	SENP6 inh 61 | SENP8 conf inactive | SENP6 confirm inactive | SENP7 conf inactive | Casp3 SENP sel inactive | SENP luc ctr inactive
COc1ccccc1/C=C1\SC(=S)N(CCC(=O)Nc2ccc(C(=O)O)c(O)c2)C1=O	SENP8 block-1 64.1, SENP6 inh 72.3 | SENP8 conf 77.0 | SENP6 confirm 76.3 | SENP7 conf 79.3 | Casp3 SENP sel inactive | SENP luc ctr 81.2
Cc1cc(C(=O)O/N=C(\N)c2ccncc2)ccc1[N+](=O)[O-]	SENP7 block 57 | SENP8 conf inactive | SENP6 confirm inactive | SENP7 conf inactive | Casp3 SENP sel inactive | SENP luc ctr inactive
Cc1ccc2nsnc2c1S(=O)(=O)N(CCO)Cc1cc2cc3c(cc2[nH]c1=O)OCCO3	SENP7 block 71 | SENP8 conf inactive | SENP6 confirm inactive | SENP7 conf inactive | Casp3 SENP sel inactive | SENP luc ctr inactive
O=C(c1ccc(COc2ccc(Cl)cc2)cc1)N1CCCCC1	SENP7 block 75, SENP8 block-1 63, SENP6 inh 87 | SENP8 conf 81 | SENP6 confirm 78 | SENP7 conf 91 | Casp3 SENP sel 60 | SENP luc ctr 66
Cc1cc(-c2ccccc2C(=O)O)on1	none
C=CCn1c2ccccc2c(=O)c2cc(C#CC3(O)CCCCC3)ccc21	SENP8 block-1 71, SENP6 inh 76 | SENP8 conf inactive | SENP6 confirm 79 | SENP7 conf 93 | Casp3 SENP sel 60 | SENP luc ctr inactive
COc1cc(OC)cc(C(=O)Nc2ccc3c(c2)OCCO3)c1	SENP7 block 96, SENP8 block-1 92, SENP6 inh 98 | SENP8 conf inactive | SENP6 confirm 95 | SENP7 conf 102 | Casp3 SENP sel 96 | SENP luc ctr 95
C=CCn1c2ccccc2c(=O)c2cc(C#CC[C@@H](C)O)ccc21	SENP6 inh 56 | SENP8 conf 59 | SENP6 confirm 59 | SENP7 conf 76 | Casp3 SENP sel 52 | SENP luc ctr inactive
CC1CC(=O)C(C(C2=C(O)CC(C)CC2=O)c2ccccc2)=C(O)C1 (centres undefined)	none (no result: SENP7 block, Apaf1 inhib, SENP8 block-1, SENP6 inh)
Cc1csc(NC(=O)c2cc3c(s2)CCCCC3)n1	SENP7 block 98, SENP8 block-1 94, SENP6 inh 92 | SENP8 conf 96 | SENP6 confirm 97 | SENP7 conf 101 | Casp3 SENP sel 92 | SENP luc ctr 89
O=C(COC(=O)c1ccc(O)cc1O)NC(=O)NCc1ccccc1	none
O=C(O)COc1ccc(NC(=O)c2ccc3c(c2)C(=O)N(CC2CCCO2)C3=O)cc1 (centres undefined)	none (no result: SENP7 block, Apaf1 inhib, SENP8 block-1, SENP6 inh)
COc1cccc(OCc2cc(/C=N/Nc3ccc(C(=O)O)cc3)ccc2OC)c1	SENP8 block-1 80, SENP6 inh 87 | SENP8 conf 58 | SENP6 confirm 84 | SENP7 conf 95 | Casp3 SENP sel inactive | SENP luc ctr inactive
COc1ccc(C(=O)N2CCC2(C)C(=O)NC(C)C)cc1 (centres undefined)	none (no result: SENP7 block, Apaf1 inhib, SENP8 block-1, SENP6 inh)
Cc1cc(C(=O)Nc2ccc3c(c2)OCO3)cs1	SENP7 block 73, SENP6 inh 64 | SENP8 conf 70 | SENP6 confirm 72 | SENP7 conf 93 | Casp3 SENP sel 86 | SENP luc ctr 75
c1ccc(-c2ccccn2)nc1	none
COC(=O)c1ccc(COC(=O)c2cccnc2Cl)cc1	SENP6 inh 50.7 | SENP8 conf 50.1 | SENP6 confirm inactive | SENP7 conf 79.3 | Casp3 SENP sel 66.0 | SENP luc ctr 55.7
Cc1ccc2[nH]c(=O)c(CN(CC3CCCO3)S(=O)(=O)c3c(C)ccc4nsnc34)cc2c1 (centres undefined)	none
Cc1cc(C(=O)Nc2ccc(OCc3ccccc3)cc2)c(C)o1	SENP7 block 99, SENP8 block-1 94, SENP6 inh 101 | SENP8 conf 74 | SENP6 confirm 96 | SENP7 conf 101 | Casp3 SENP sel 95 | SENP luc ctr 64
CCc1ccc(-c2nc(CCl)cs2)cc1	SENP7 block 64.1, SENP8 block-1 56.1, SENP6 inh 73.7 | SENP8 conf inactive | SENP6 confirm 84.4 | SENP7 conf 96.1 | Casp3 SENP sel 68.6 | SENP luc ctr inactive
Clc1cc(Cl)c2nc(N3CCCCC3)sc2c1	SENP6 inh 66.6 | SENP8 conf inactive | SENP6 confirm inactive | SENP7 conf inactive | Casp3 SENP sel inactive | SENP luc ctr inactive
CN1N=C2c3ccccc3CCC2C1c1ccc(Cl)cc1 (centres undefined)	SENP8 block-1 58.5 | SENP8 conf inactive | SENP6 confirm inactive | SENP7 conf inactive | Casp3 SENP sel inactive | SENP luc ctr inactive
CCC(=O)N1CCC(C)(C(=O)Nc2nccc3ccccc23)C1 (centres undefined)	none (no result: SENP7 block, Apaf1 inhib, SENP8 block-1, SENP6 inh)
